Reference: ChEMBL document CHEMBL4316619 (Bioorg Med Chem Lett, 2019)
Active and inactive are the calls of the source. The calls are words filed in the database; no cut-off is given here.

Key:
[1] = Drug level in C57BL/6 mouse liver at 30 mg/kg, ip measured at 48 hrs; assay type: ADME, organism-based; settings: in vivo
In short: (§1)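 Male C57BL/6 mice received a single intraperitoneal dose of 30 mg/kg (N=3). Compound concentrations were followed over time in plasma, liver and lung. Tmax, Cmax, terminal t1/2, AUClast and AUCINF were derived from the mean concentration-time profiles.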

[2] = AUClast in C57BL/6 mouse plasma at 30 mg/kg, ip; assay type: ADME, organism-based; set-up: dose 30 mg/kg, route intraperitoneal, time 0 - last; in short: as §1
[3] = Stability of the compound in mouse liver microsomes assessed as parent compound remaining measured after 30 mins; assay type: ADME, Microsome; settings: read-out: Stability
In short: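 Mouse liver microsomes; percent parent compound remaining measured at 0, 15 and 30 min.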

Influenza A virus [4] = experiment: Antiviral activity against Influenza A virus A/PR/8/34 (H1N1) infected in MDCK cells assessed as 3-log reduction in virus titer measured after 48 hrs by hemagglutination assay; assay type: functional, A/Puerto Rico/8/1934(H1N1)
In short: (§2)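 MDCK cells were infected with A/PR/8/34 (H1N1) at MOI 0.1 and incubated with compound for 48 h. Supernatant virus was then quantified by hemagglutination assay and standard TCID50 analysis. The single-concentration screen used 10 μM and reports fold reduction in titer. Dose-response runs used triplicate cultures, with percent titer decrease back-calculated from TCID50.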

[5] = Drug level in C57BL/6 mouse lung at 30 mg/kg, ip measured at 8 hrs; assay type: ADME, organism-based; settings: in vivo; in short: as §1
[6] = AUClast in C57BL/6 mouse liver at 30 mg/kg, ip; assay type: ADME, organism-based; set-up: dose 30 mg/kg, time 0 - last, route intraperitoneal; in short: as §1
[7] = Drug level in C57BL/6 mouse liver at 30 mg/kg, ip measured at 0.5 hrs; assay type: ADME, organism-based; settings: in vivo; in short: as §1
Influenza B virus = experiment: Antiviral activity against Influenza B virus (B/Brisbane/60/2008) infected in MDCK cells assessed as reduction in virus-induced cytopathic effect measured on day 5 by Celltiter-Glo luminescence assay; assay type: functional, organism-based
[8] = Cmax in C57BL/6 mouse lung at 30 mg/kg, ip; assay type: ADME, organism-based; set-up: dose 30 mg/kg, route intraperitoneal; in short: as §1
[9] = Drug level in C57BL/6 mouse lung at 30 mg/kg, ip measured at 4 hrs; assay type: ADME, organism-based; settings: in vivo; in short: as §1
[10] = Drug level in C57BL/6 mouse plasma at 30 mg/kg, ip measured at 0.5 hrs; assay type: ADME, organism-based
In short: (§3)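 Male C57BL/6 mice, single intraperitoneal 30 mg/kg dose, N=3. Plasma, liver and lung concentrations followed over time to give concentration-time profiles, from which Tmax, Cmax, terminal t1/2, AUClast and AUCINF were derived.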

[11] = Drug level in C57BL/6 mouse liver at 30 mg/kg, ip measured at 1 hrs; assay type: ADME, organism-based; settings: in vivo; in short: as §1
[12] = Drug level in C57BL/6 mouse liver at 30 mg/kg, ip measured at 8 hrs; assay type: ADME, organism-based; settings: in vivo; in short: as §1
[13] = Drug level in C57BL/6 mouse plasma at 30 mg/kg, ip measured at 24 hrs; assay type: ADME, organism-based; in short: as §3
[14] = Drug level in C57BL/6 mouse plasma at 30 mg/kg, ip measured at 12 hrs; assay type: ADME, organism-based; in short: as §3
[15] = Drug level in C57BL/6 mouse liver at 30 mg/kg, ip measured at 24 hrs; assay type: ADME, organism-based; settings: in vivo; in short: as §1
[16] = Toxicity in C57BL/6 mouse assessed as effect on lungs at 30 mg/kg, ip; assay type: organism-based; settings: in vivo
[17] = Drug level in C57BL/6 mouse lung at 30 mg/kg, ip measured at 0.25 hrs; assay type: ADME, organism-based; settings: in vivo; in short: as §1
Saccharomyces cerevisiae = experiment: Effect on growth of Yeast 9526-6-2 harboring pYES at 50 uM measured up to 60 hrs; assay type: organism-based; settings: in vivo
In short: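 Control yeast carrying empty pYES and NS1-expressing NS1-pYES strain grown with DMSO or compound at 50 μM. Growth measured as OD600 at 22, 42 and 60 h.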

[18] = biological target: Non-structural protein 1 (Influenza A virus (strain A/Puerto Rico/8/1934 H1N1)) (UniProt P03496); experiment: Inhibition of NS1 in Influenza A virus A/PR/8/34 (H1N1) infected in MDCK cells assessed as restoration of protein-induced reduction in IFN-beta mRNA expression at 20 uM measured after 6 hrs by RT-PCR analysis; assay type: cell-based; settings: Influenza A virus (A/Puerto Rico/8/1934(H1N1))
Non-structural protein 1 (Influenza A virus (strain A/Puerto Rico/8/1934 H1N1)), sequence (P03496 whole entry): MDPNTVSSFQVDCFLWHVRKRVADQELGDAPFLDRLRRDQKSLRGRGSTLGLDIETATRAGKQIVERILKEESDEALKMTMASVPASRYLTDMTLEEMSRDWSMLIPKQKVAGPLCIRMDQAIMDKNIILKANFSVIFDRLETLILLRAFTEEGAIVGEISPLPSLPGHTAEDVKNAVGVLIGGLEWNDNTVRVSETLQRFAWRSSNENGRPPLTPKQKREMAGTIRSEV
In short: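 MDCK cells infected with A/PR/8/34 at MOI 2 and incubated 6 h with compound at 20 μM. Cells harvested; IFN-β and β-actin mRNA detected by RT-PCR. Poly(I:C) lane serves as positive control for IFN-β induction.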

[19] = Cmax in C57BL/6 mouse liver at 30 mg/kg, ip; assay type: ADME, organism-based; set-up: dose 30 mg/kg, route intraperitoneal; in short: as §1
[20] = Drug level in C57BL/6 mouse liver at 30 mg/kg, ip measured at 2 hrs; assay type: ADME, organism-based; settings: in vivo; in short: as §1
[21] = Apparent permeability across apical to basolateral side in human Caco2 cells measured after 2 hrs in presence of 3% BSA; assay type: ADME, cell-based; settings: caco-2, 2 h
In short: (§4)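 Permeability was measured across Caco-2 monolayers in both directions, apical to basolateral and basolateral to apical. […] Runs were done with and without 3% BSA, and mass recovery (%) was reported for each direction. Efflux ratio = Papp B→A / Papp A→B.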

[22] = Tmax in C57BL/6 mouse plasma at 30 mg/kg, ip; assay type: ADME, organism-based; settings: mouse, in vivo; in short: as §3
[23] = Toxicity in C57BL/6 mouse assessed as effect on liver at 30 mg/kg, ip; assay type: organism-based; settings: in vivo
[24] = biological target: Non-structural protein 1 (Influenza A virus (strain A/Puerto Rico/8/1934 H1N1)) (UniProt P03496); experiment: Inhibition of Influenza A virus A/PR/8/34 (H1N1) NS1 expressed in 293 cells assessed as increase in poly(I:C)-induced IFN-beta reporter activity treated 16 hrs […] measured after 24 hrs by luciferase reporter gene assay; assay type: cell-based; settings: Influenza A virus (A/Puerto Rico/8/1934(H1N1))
In short: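 293 cells co-transfected with a human IFN-β promoter-driven firefly luciferase reporter and NS1 expression constructs. At 16 h post-transfection, poly(I:C) 50 μg/mL plus compound (20 μM) or 1% DMSO added for a further 24 h; luciferase read by luminometer. Untransfected cells serve as baseline.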

Influenza A virus [25] = experiment: Antiviral activity against Influenza A virus A/PR/8/34 (H1N1) infected in MDCK cells assessed as reduction in virus titer measured after 48 hrs by hemagglutination assay; assay type: functional; settings: A/Puerto Rico/8/1934(H1N1); in short: as §2
[26] = Drug level in C57BL/6 mouse liver at 30 mg/kg, ip measured at 0.25 hrs; assay type: ADME, organism-based; settings: in vivo; in short: as §1
[27] = Drug level in C57BL/6 mouse plasma at 30 mg/kg, ip measured at 0.25 hrs; assay type: ADME, organism-based; in short: as §3
[28] = Drug level in C57BL/6 mouse lung at 30 mg/kg, ip measured at 0.083 hrs; assay type: ADME, organism-based; settings: in vivo; in short: as §1
[29] = Apparent permeability across apical to basolateral side in human Caco2 cells assessed as drug recovery; assay type: ADME, cell-based; settings: caco-2; in short: as §4
[30] = Drug level in C57BL/6 mouse liver at 30 mg/kg, ip measured at 0.083 hrs; assay type: ADME, organism-based; settings: in vivo; in short: as §1
[31] = Drug level in C57BL/6 mouse lung at 30 mg/kg, ip measured at 0.5 hrs; assay type: ADME, organism-based; settings: in vivo; in short: as §1

For `COc1cc(-c2ccnc3c2c(C)nn3-c2ccc(C(F)(F)F)cc2)ccc1O`, the Drug uptake [1] was 23 nmol/kg, the AUC(0-t) [2] was 7660 ng·h/mL and the remaining at 0.5 h [3] was 45%. It also gave a TCID50 (Influenza A virus [4]) of 1.6 µM, a Drug uptake [5] of 3931 nmol/kg and an AUC(0-t) [6] of 80200 ng·h/mL. For the same molecule, the Drug uptake [7] was 62599 nmol/kg, the Activity (Influenza B virus) was “inactive” and the Cmax [8] was 18600 ng/mL. It also gave a Drug uptake [9] of 11477 nmol/kg, a concentration at 0.5 h [10] of 5760 nM and a Drug uptake [11] of 44487 nmol/kg. The Drug uptake [12] was 5058 nmol/kg, the concentration at 24 h [13] was 20 nM and the concentration at 12 h [14] was 209 nM. The Drug uptake [15] was 224 nmol/kg, the Activity [16] was “Non-Toxic” and the Drug uptake [17] was 46490 nmol/kg. The Activity (Saccharomyces cerevisiae) was “Non-Toxic”, the inhibition [18] was “Active” and the Cmax [19] was 49600 ng/mL. It also gave a Drug uptake [20] of 18413 nmol/kg, a Papp [21] of 0.22 ×10⁻⁶ cm/s and a Tmax [22] of 15 min. For the same molecule, the Activity [23] was “Non-Toxic”, the inhibition [24] was “Active” and the IC90 (Influenza A virus [25]) was 155 nM. The Drug uptake [26] was 124197 nmol/kg, the concentration at 0.25 h [27] was 6100 nM and the Drug uptake [28] was 20891 nmol/kg. It also gave a Drug recovery [29] of 5%, a Drug uptake [30] of 114014 nmol/kg and a Drug uptake [31] of 36057 nmol/kg.
